Active and inactive are the calls of the source. No cut-off for these calls is given here.

For data set [1], the system named is Plasmodium falciparum. As to the kind of experiment: Antiplasmodial activity against Plasmodium falciparum Dd2 assessed as reduction in parasite growth after 72 hrs by SYBR Green 1 staining based assay. The format is functional, organism-based. The gist of the method: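 Dd2 cultures started at ring stage, 1% hematocrit and 1% parasitemia. Grown 72 h at 37 °C in 5% CO2/5% O2/90% N2 across increasing drug concentrations. Viability read by SYBR Green I DNA quantitation in lysis buffer. IC50 from nonlinear regression; mean of three independent determinations, each in triplicate, ± SEM.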

The test system of data set [2] is Plasmodium falciparum. As to the kind of experiment: Antiplasmodial activity against Plasmodium falciparum Dd2 schizonts form infected in erythrocytes assessed as reduction in parasite growth at 0.5 uM after 6 hrs by Giemsa staining based light microscopic method. The format is functional, organism-based. Put shortly:
(§1)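 Compound added at schizont stage (40–42 post-invasion). Morphology assessed on Giemsa-stained thin blood smears at 6, 24 and 48 h of treatment and compared with untreated controls. Two or more independent experiments.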

Data set [3] deals with Plasmodium falciparum. As to the kind of experiment: Antiplasmodial activity against Plasmodium falciparum Dd2 schizonts form infected in erythrocytes assessed as reduction in ring stage formation at 0.5 uM after 6 hrs by Giemsa staining based light microscopic method. The format is functional, organism-based. The gist of the method:
as §1

Data set [4] relates to Plasmodium falciparum. As to the kind of experiment: Antiplasmodial activity against Plasmodium falciparum Dd2 schizonts form infected in erythrocytes assessed as reduction in reinvasion at 0.5 uM after 6 hrs by Giemsa staining based light microscopic method. The format is functional, organism-based. Put shortly:
as §1

Data set [5] has as its system Plasmodium falciparum. As to the kind of experiment: Antiplasmodial activity against Plasmodium falciparum Dd2 ring stage form infected in erythrocytes assessed as reduction in reinvasion at 0.5 uM after 48 to 72 hrs by Giemsa staining based light microscopic method. The format is functional, organism-based. The gist of the method:
(§2)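 Compound added at ring stage (2–4 h post-invasion). Development followed on Giemsa-stained thin blood smears after 6, 24, 48 and 72 h of treatment and compared with untreated controls. Two or more independent experiments.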

Data set [6] deals with Plasmodium falciparum. As to the kind of experiment: Antiplasmodial activity against Plasmodium falciparum Dd2 ring stage form infected in erythrocytes assessed as reduction in parasite growth at 0.5 uM after 6 to 72 hrs by Giemsa staining based light microscopic method. The format is functional, organism-based. The gist of the method:
as §2

The nature of data set [7]: Hemolytic activity in human RBC. The format is cell-based, Erythrocyte. The settings on record: human red blood cells (erythrocytes).
The subject of data set [8] is Plasmodium falciparum. As to the kind of experiment: Antiplasmodial activity against Plasmodium falciparum Dd2 schizonts form infected in erythrocytes assessed as reduction in trophozoites formation at 0.5 uM after 48 hrs by Giemsa staining based light microscopic method. The format is functional, organism-based. Put shortly:
as §1

In data set [9] the test system is Plasmodium falciparum. As to the kind of experiment: Antiplasmodial activity against Plasmodium falciparum Dd2 schizonts form infected in erythrocytes assessed as morphological defects at 0.5 uM after 48 hrs by Giemsa staining based light microscopic method. The format is functional, organism-based. The gist of the method:
as §1

The next data set relates to A2780. As to the kind of experiment: Cytotoxicity against human A2780 cells assessed as reduction in cell viability after 2 days by AlamarBlue assay. The settings on record: A2780, 48 h. The format is ADME, cell-based. Background: The colour change of resazurin is a common sign of viable cells or microbes.
The subject of data set [10] is Plasmodium falciparum. As to the kind of experiment: Antiplasmodial activity against Plasmodium falciparum Dd2 schizonts form infected in erythrocytes assessed as reduction in ring stage formation at 1 uM after 6 hrs by Giemsa staining based light microscopic method. The format is functional, organism-based. Put shortly:
as §1

Data set [11] has as its system Plasmodium falciparum. As to the kind of experiment: Antiplasmodial activity against Plasmodium falciparum Dd2 ring stage form infected in erythrocytes assessed as reduction in parasite growth at 1 uM after 6 to 72 hrs by Giemsa staining based light microscopic method. The format is functional, organism-based. The gist of the method:
as §2

Data set [12] relates to Plasmodium falciparum. The experiment in a line: Antiplasmodial activity against Plasmodium falciparum Dd2 schizonts form infected in erythrocytes assessed as reduction in parasite growth at 1 uM after 6 hrs by Giemsa staining based light microscopic method. The format is functional, organism-based. The gist of the method:
as §1

Data set [13] relates to Plasmodium falciparum. The experiment in a line: Antiplasmodial activity against Plasmodium falciparum Dd2 ring stage form infected in erythrocytes assessed as reduction in reinvasion at 1 uM after 48 to 72 hrs by Giemsa staining based light microscopic method. The format is functional, organism-based. The gist of the method: as §2
Data set [14] relates to Plasmodium falciparum. As to the kind of experiment: Antiplasmodial activity against Plasmodium falciparum Dd2 schizonts form infected in erythrocytes assessed as reduction in reinvasion at 1 uM after 6 hrs by Giemsa staining based light microscopic method. The format is functional, organism-based. The gist of the method: as §1
In data set [15] the test system is Plasmodium falciparum. As to the kind of experiment: Antiplasmodial activity against Plasmodium falciparum Dd2 schizonts form infected in erythrocytes assessed as morphological defects formation at 1 uM after 48 hrs by Giemsa staining based light microscopic method. The format is functional, organism-based. The gist of the method:
as §1

In data set [16] the test system is Plasmodium falciparum. As to the kind of experiment: Antiplasmodial activity against Plasmodium falciparum Dd2 schizonts form infected in erythrocytes assessed as reduction in trophozoites formation at 1 uM after 48 hrs by Giemsa staining based light microscopic method. The format is functional, organism-based. The gist of the method:
as §1

Data set [17] has as its system Plasmodium falciparum. The experiment in a line: Antiplasmodial activity against Plasmodium falciparum Dd2 schizonts form infected in erythrocytes assessed as reduction in ring stage formation at 1.25 uM after 6 hrs by Giemsa staining based light microscopic method. The format is functional, organism-based. The gist of the method: (§3)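 Dd2 intraerythrocytic cultures were treated either at ring stage (2–4 h post-invasion) or at schizont stage (40–42 post-invasion). Development and morphology were followed by light microscopy of Giemsa-stained thin blood smears at 6, 24, 48 and 72 h of treatment and compared with untreated controls. Data come from two or more independent experiments.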

In data set [18] the test system is Plasmodium falciparum. As to the kind of experiment: Antiplasmodial activity against Plasmodium falciparum Dd2 schizonts form infected in erythrocytes assessed as reduction in parasite growth at 1.25 uM after 6 hrs by Giemsa staining based light microscopic method. The format is functional, organism-based. The gist of the method:
as §3

Data set [19] relates to Plasmodium falciparum. The experiment in a line: Antiplasmodial activity against Plasmodium falciparum Dd2 schizonts form infected in erythrocytes assessed as reduction in reinvasion at 1.25 uM after 6 hrs by Giemsa staining based light microscopic method. The format is functional, organism-based. The gist of the method:
as §3

Where [20] appears, read: Plasmodium falciparum, Dd2, 72 h, read-out: IC50.

As a reminder, the IC50 is the concentration that gives 50% inhibition. Consider `CCCCCCCC/C=C/c1c(C)cc(CCCOC)nc1C`, for which the 50% inhibitory concentration (IC50) in the data set on Plasmodium falciparum [1] (setting [20]) was found to be 6.7 µM.

Turning to `CCCCCCCCCCc1c(C)cc(C)[n+]2c1CCC2`, in the data set with Plasmodium falciparum [1] (setting [20]), the IC50 is 0.06 µM. The outcome in the data set with Plasmodium falciparum [2], in the data set with Plasmodium falciparum [3], in the data set with Plasmodium falciparum [4], in the data set on Plasmodium falciparum [5] and in the data set on Plasmodium falciparum [6] was inactive.

One may read the HC50 as the concentration giving 50% haemolysis. Higher therefore signals weaker haemolysis. Take `CCCCCCCC/C=C/c1c(C)c(/C=C/CCCCCCCC)c2[n+](c1C)CCC2`: in the data set with Plasmodium falciparum [1] (setting [20]), the IC50 was 0.096 µM. In addition, the result in the data set on Plasmodium falciparum [2], in the data set on Plasmodium falciparum [3] and in the data set on Plasmodium falciparum [4] was inactive. For the same molecule, the HC50 in [7] is > 58 µM. The outcome in the data set with Plasmodium falciparum [8] and in the data set on Plasmodium falciparum [9] was Active.

`CCCCCCCC/C=C\c1c(C)nc(CCCOC)c(/C=C\CCCCCCCC)c1C`: in the data set on Plasmodium falciparum [1] (setting [20]), the IC50 is 19.3 µM.

For `CCCCCCCCCCc1c(C)cc(C)nc1C`, in the data set with Plasmodium falciparum [1] (setting [20]), the IC50 was > 20 µM.

Take `CCCCCCCC/C=C/c1c(C)cc(C)nc1CCCOC`: in the data set with Plasmodium falciparum [1] (setting [20]), the IC50 is > 20 µM.

For `CCCCCCCC/C=C\c1c(C)nc(C)c(/C=C\CCCCCCCC)c1C`, the IC50 in the data set on Plasmodium falciparum [1] (setting [20]) was > 20 µM.

As for `CCCCCCCCCCc1c(C)cc(C)nc1CCCOC`, the 50% inhibitory concentration (IC50) with Plasmodium falciparum [1] (setting [20]) was > 20 µM.

`C=CC[C@@]12C=C(OC)C(=O)[C@@H]([C@@H](c3ccc4c(c3)OCO4)[C@@H]1C)[C@@H]2O`: the values for the IC50 with Plasmodium falciparum [1] (setting [20]) and with A2780 were > 100 µM and 10 to 50 µM, respectively.

In the case of `CCCCCCCCCCc1c(C)c(CCCCCCCCCC)c2[n+](c1C)CCCC2`, in the data set on Plasmodium falciparum [1] (setting [20]), the half-inhibitory concentration (IC50) is 0.058 µM. Besides, the outcome with Plasmodium falciparum [2], in the data set on Plasmodium falciparum [3] and in the data set on Plasmodium falciparum [4] was inactive. Also, in data set [7], the HC50 was > 58 µM. Further, the outcome in the data set on Plasmodium falciparum [8] and in the data set on Plasmodium falciparum [9] was Active.

As for `CCCCCCCC/C=C\c1c(C)cc2[n+](c1C)CCC2`, the outcome with Plasmodium falciparum [10], in the data set with Plasmodium falciparum [11], in the data set with Plasmodium falciparum [12], in the data set with Plasmodium falciparum [13] and in the data set with Plasmodium falciparum [14] was inactive. Moreover, the IC50 in the data set on Plasmodium falciparum [1] (setting [20]) was 0.142 µM.

For `CCCCCCCC/C=C/c1c(C)c(/C=C/CCCCCCCC)c2[n+](c1C)CCCC2`, the outcome in the data set on Plasmodium falciparum [10], in the data set on Plasmodium falciparum [12] and in the data set on Plasmodium falciparum [14] was inactive. In the data set on Plasmodium falciparum [1] (setting [20]), the concentration for half-maximal inhibition (IC50) came to 0.061 µM. Besides, the result in the data set on Plasmodium falciparum [15] and in the data set with Plasmodium falciparum [16] was Active. Moreover, the HC50 in [7] is > 58 µM.

In the case of `CCCCCCCC/C=C/c1c(C)nc(C)c(/C=C/CCCCCCCC)c1C`, the IC50 in the data set on Plasmodium falciparum [1] (setting [20]) was > 20 µM.

Take `CCCCCCCC/C=C/c1c(C)cc(C)nc1C`: the IC50 in the data set on Plasmodium falciparum [1] (setting [20]) was > 20 µM.

On to `CCCCCCCCCCc1c(C)cc(CCCOC)nc1C`, for which the IC50 with Plasmodium falciparum [1] (setting [20]) was determined as 5.3 µM.

Consider `CCCCCCCC/C=C\c1c(C)c(/C=C\CCCCCCCC)c2[n+](c1C)CCCCC2`, for which the IC50 in the data set with Plasmodium falciparum [1] (setting [20]) is 0.067 µM. Further, the result with Plasmodium falciparum [2], in the data set with Plasmodium falciparum [3] and in the data set on Plasmodium falciparum [4] was inactive. Moreover, the HC50 in data set [7] is > 58 µM. Moreover, the outcome with Plasmodium falciparum [8] and with Plasmodium falciparum [9] was Active.

For the molecule `C=CC[C@@]12C=C(OC)C(=O)[C@@H]([C@H](c3ccc4c(c3)OCO4)[C@H]1C)[C@H]2O`, the figures for the IC50 result in the data set on Plasmodium falciparum [1] and with A2780 were “Not Active” and 10 to 50 µM, respectively.

As to `CCCCCCCC/C=C\c1c(C)c(/C=C\CCCCCCCC)c2[n+](c1C)CCC2`, the result in the data set with Plasmodium falciparum [17], in the data set on Plasmodium falciparum [2], in the data set with Plasmodium falciparum [18], with Plasmodium falciparum [19], in the data set on Plasmodium falciparum [3] and with Plasmodium falciparum [4] was inactive. The outcome in the data set on Plasmodium falciparum [8] and with Plasmodium falciparum [9] was Active.

Regarding `C=CCc1c(O)c(OC)cc2c1O[C@H](c1ccc3c(c1)OCO3)[C@H]2C`, the figures for the IC50 with Plasmodium falciparum [1] (setting [20]) and in the data set on A2780 were 30 µM and 10 to 35 µM, respectively.

As for `CCCCCCCC/C=C/c1c(C)c(/C=C/CCCCCCCC)c2[n+](c1C)CCCCC2`, the IC50 with Plasmodium falciparum [1] (setting [20]) turned out to be 0.06 µM. The outcome in the data set with Plasmodium falciparum [2], with Plasmodium falciparum [3] and with Plasmodium falciparum [4] was inactive. In addition, the HC50 in data set [7] is > 58 µM. Moreover, the result in the data set with Plasmodium falciparum [8] and in the data set with Plasmodium falciparum [9] was Active.

Source of the values: ChEMBL document CHEMBL4613213, “Anibamine and Its Analogues: Potent Antiplasmodial Agents from Aniba citrifolia” (J Nat Prod, 2020).
